HTR2A ag: mouse Htr2a agonists via beta-arrestin recruitment, primary screen, cell-based, luminescence | CHO-K1 mHTR2A beta-arrestin complementation; percent of 30 µM serotonin response | activation, % at 7.6 µM | hit rate 0.66% among 360,000;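 active = activation above a run cutoff, the mean activation of all tested compounds plus 3 SD, cut at about 14% in these data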;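 note: 0% = plate median of compound wells and 100% = 30 µM serotonin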
Target sequence (P35363 whole entry, looked up): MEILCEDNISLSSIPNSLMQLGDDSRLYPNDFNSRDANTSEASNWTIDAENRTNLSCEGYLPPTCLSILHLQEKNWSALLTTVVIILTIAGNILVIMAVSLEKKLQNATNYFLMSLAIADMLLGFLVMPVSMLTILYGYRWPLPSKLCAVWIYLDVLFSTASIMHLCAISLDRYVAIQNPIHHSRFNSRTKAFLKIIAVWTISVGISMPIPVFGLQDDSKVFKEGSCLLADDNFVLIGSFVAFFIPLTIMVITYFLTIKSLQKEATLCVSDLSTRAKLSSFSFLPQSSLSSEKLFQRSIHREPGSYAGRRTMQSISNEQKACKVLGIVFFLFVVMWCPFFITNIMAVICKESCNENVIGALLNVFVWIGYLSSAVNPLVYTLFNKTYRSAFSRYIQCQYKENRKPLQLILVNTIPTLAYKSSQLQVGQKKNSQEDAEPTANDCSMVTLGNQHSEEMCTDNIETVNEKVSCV
TAAR1 ag: human TAAR1 agonists, primary screen, Fluo-8 calcium fluorescence, CHO RD-HGA16 cells; AID 624467, 2012; vehicle wells 0%, saturating PEA agonist 100%; hit rate 0.99% among 360,000; activation, % at 3 µM; Trace amine-associated receptor 1 (Homo sapiens), Q96RJ0;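 active = activation above the mean activation of all test compounds in the run plus 3 SD, cut at about 38% in these data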
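Test system: RD-HGA16 (CHO) cells co-expressing Gα16 and hTAAR1; dosing: one-point dosing at 3 µM (nominal); timing: 17-24 h seeding, 75 min 37 °C dye, 30 min RT; signal: kinetic Fluo-8 calcium fluorescence; read-out basis: % activation relative to PEA EC100 response; controls: DMSO and PEA EC100; replicates: n 1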
TAAR1 antagonist: human TAAR1 antagonists, primary screen, Fluo-8 calcium fluorescence, CHO RD-HGA16 cells. inhibition, % at 3 µM. AID 624466, 2012. antagonist. hit rate 1.5% among 360,000. Trace amine-associated receptor 1 (Homo sapiens), Q96RJ0;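 active = inhibition above a per-plate cutoff, the mean inhibition of test compounds on that plate plus 3 SD, cut at about 49% in these data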;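 note: 0% = DMSO plus EC80 beta-PEA response and 100% = DMSO alone without agonist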
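Material: RD-HGA16 CHO cells with stable hTAAR1 and Gα16; Dosing: single nominal final test compound concentration of 3 µM; Schedule: seeding 17-24 h prior, 75-min 37 °C, 30-min RT dye loading; Detection: kinetic Fluo-8 calcium fluorescence measurement; Measure: % inhibition from peak post-agonist over basal fluorescence ratio; Benchmarks: vehicle and agonist controls.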
B2AR ag: beta2AR agonists driving receptor internalization, primary screen, cell-based, FAP fluorogen, flow cytometry; Am2.2-beta2AR cells; Beta-2 adrenergic receptor (Homo sapiens), P07550; hit rate 0.43% among 340,000; response, % (concentration not given with the values);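 active = response above a set limit, near 3 SD of response in nonfluorescent compounds, cut at about 42% in these data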
MC4R barr agon: MC4R agonists recruiting beta-arrestin, primary screen, cell-based, luminescence, agonist arm of biased-ligand search; activation, % at 8.9 µM; hit rate 0.98% among 360,000; U2OS MC4R beta-arrestin complementation; percent of melanotan II response, DMSO zero; Melanocortin receptor 4 (Homo sapiens), P32245;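 active = activation above a per-plate cutoff, the mean activation of sample wells on that plate plus 3 SD, cut at about 8% in these data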
MC4R antagonist: MC4R antagonists of cAMP signaling, primary screen, cell-based, TR-FRET, antagonist arm of biased-ligand search; hit rate 0.48% among 360,000; MC4R-expressing cells, MTII-stimulated cAMP, LANCE TR-FRET; AID 540295, 2011; inhibition, % at 6.5 µM; Melanocortin receptor 4 (Homo sapiens), P32245;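 active = inhibition above its plate's cutoff, the mean of tested wells on that plate plus 3 SD, cut at about 29% in these data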;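 note: 0% = Melanotan II alone and 100% = Melanotan II plus saturating MCL0020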
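Assay system: human MC4R-expressing U2OS cells; reagent: Melanotan II stimulation of cells; dosing: 6.5 µM single dose; timing: compound 30 min, challenge 1 h, detection 1 h; signal: TR-FRET cAMP assay; replicates: one well per compound, no replicates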
The depositor's hits bear a star. Compounds with a hit are over-represented: about 4.3% of the library has one in this group of screens.

How did CC(C)C[C@H](NC(=O)N1CCn2c1nc1ccccc12)C(=O)NCCc1ccccc1 do in these assays?
HTR2A ag: 3; TAAR1 ag: 3; TAAR1 antagonist: -12; B2AR ag: -1; MC4R barr agon: -2; MC4R antagonist: 1

Results for CSC1=NSC2=NC(=O)/C(=C\c3coc4ccccc4c3=O)C(=N)N12 ?
HTR2A ag: 4; TAAR1 ag: 383*; TAAR1 antagonist: 107*; B2AR ag: -10; MC4R barr agon: -1; MC4R antagonist: 3

How did COc1cccc(NC(=O)Nc2nc(SC(C)(C)C)ns2)c1 do in these assays?
HTR2A ag: 5; TAAR1 ag: 19; TAAR1 antagonist: 59*; B2AR ag: 26; MC4R barr agon: 1; MC4R antagonist: -5

How did N#C/C(=C/c1ccc(N2CCCC2)c([N+](=O)[O-])c1)c1nc2ccccc2[nH]1 do in these assays?
HTR2A ag: 1; TAAR1 ag: 23; TAAR1 antagonist: -2; B2AR ag: 82*; MC4R barr agon: 2; MC4R antagonist: 19

What do the screens show for `C=CCOc1ccccc1CN(C(=O)CCl)c1ccc2c(c1)OCO2`?
HTR2A ag: 0; TAAR1 ag: 0; TAAR1 antagonist: -31; B2AR ag: 7; MC4R barr agon: 15*; MC4R antagonist: 9

How did O=S(c1ccc2ccccc2c1)c1cnns1 (configuration not stated) do in these assays?
HTR2A ag: 1; TAAR1 ag: 55*; TAAR1 antagonist: -7; B2AR ag: -7; MC4R barr agon: 0; MC4R antagonist: 9

Results for CCNC(=O)C1(C)CCCN(C(=O)c2ccccc2Br)C1 (configuration not stated) ?
HTR2A ag: -2; TAAR1 ag: 1; TAAR1 antagonist: -17; MC4R barr agon: 0; MC4R antagonist: 17

How did COc1cc(-c2cc(C(=O)Nc3ccc(S(=O)(=O)Nc4ncccn4)cc3)c3ccccc3n2)cc(OC)c1OC do in these assays?
HTR2A ag: 2; TAAR1 ag: 0; TAAR1 antagonist: -33; B2AR ag: 1; MC4R barr agon: 0; MC4R antagonist: 12

Results for O=C(CSCC(=O)NN=Cc1ccccc1O)NN=Cc1ccccc1O ?
HTR2A ag: 1; TAAR1 ag: 30; TAAR1 antagonist: 2; B2AR ag: -4; MC4R barr agon: 0; MC4R antagonist: 2

Results for Cc1cccc(N2CCN(C(=O)C3CCN(c4ncnc5c4nc4n5CCCCC4)CC3)CC2C)c1 (configuration not stated) ?
HTR2A ag: 0; TAAR1 ag: 13; TAAR1 antagonist: 49*; B2AR ag: 21; MC4R barr agon: 3; MC4R antagonist: 13

Results for CC(=O)Nc1ccc(S[C@@H](CCN2CC[C@H](C(C)(C)C)CCC2=O)c2ccccc2)cc1 ?
HTR2A ag: -2; TAAR1 ag: 17; TAAR1 antagonist: 49*; B2AR ag: -3; MC4R barr agon: -2; MC4R antagonist: 2

How did O=C(Nc1ccc(OC(F)(F)F)cc1)Nc1cccc([N+](=O)[O-])c1 do in these assays?
HTR2A ag: -6; TAAR1 ag: 11; TAAR1 antagonist: 53*; B2AR ag: 11; MC4R barr agon: -1; MC4R antagonist: -14

Results for COC(=O)c1cc2c(c3c4cc(F)ccc4n(S(=O)(=O)c4cccc(C)c4)c13)C(=O)N(c1ccc(OC)cc1)C2 ?
TAAR1 ag: -1; TAAR1 antagonist: -33

Results for COC(=O)c1sccc1NC(=O)c1ccccc1C(=O)O ?
HTR2A ag: 4; TAAR1 ag: 6; TAAR1 antagonist: 14; B2AR ag: 2; MC4R barr agon: 2; MC4R antagonist: 6

Results for O=C(NCCc1ccccc1)C(=O)NCC1OCCCN1S(=O)(=O)c1cc(F)ccc1F (configuration not stated) ?
HTR2A ag: 2; TAAR1 ag: 40*; TAAR1 antagonist: -11; B2AR ag: 2; MC4R barr agon: 0; MC4R antagonist: 4

What do the screens show for `Cc1ccc(-c2nnc(N3CCN(c4ccccn4)CC3)c3ccccc23)cc1`?
HTR2A ag: 4; TAAR1 ag: 8; TAAR1 antagonist: 42; B2AR ag: 21; MC4R barr agon: 0; MC4R antagonist: 3

How did O=C(Nc1nc2ccccc2n1CCN1CCOCC1)c1ccccc1 do in these assays?
HTR2A ag: -2; TAAR1 ag: 6; TAAR1 antagonist: 5; B2AR ag: -9; MC4R barr agon: -1; MC4R antagonist: -3

How did O=C(Nc1cccn(Cc2ccc(F)cc2)c1=O)NC1CCCCC1 do in these assays?
HTR2A ag: 2; TAAR1 ag: 39*; TAAR1 antagonist: -8; B2AR ag: -12; MC4R barr agon: -2; MC4R antagonist: 8

What do the screens show for `CCCC(=O)NC(=S)Nc1cccc(NC(=O)c2ccc(Cl)cc2Cl)c1`?
HTR2A ag: 5; TAAR1 ag: 11; TAAR1 antagonist: 56*; B2AR ag: -6; MC4R barr agon: 2; MC4R antagonist: -2

What do the screens show for `CCOc1ccc(N(C)c2ccc(/C=C3/SC(=S)NC3=O)cc2)cc1`?
HTR2A ag: 7; TAAR1 ag: 24; TAAR1 antagonist: 59*; B2AR ag: -41; MC4R barr agon: -2; MC4R antagonist: -2

How did Cc1nc2ccc(NS(=O)(=O)c3cccc([N+](=O)[O-])c3)cc2s1 do in these assays?
HTR2A ag: 5; TAAR1 ag: 4; TAAR1 antagonist: 19; B2AR ag: -4; MC4R barr agon: 0; MC4R antagonist: 10

How did C[C@@H]1CCCCO[C@@H](CN(C)Cc2ccc(C(=O)O)cc2)[C@@H](C)CN([C@H](C)CO)C(=O)c2cc(NS(C)(=O)=O)ccc2O1 do in these assays?
TAAR1 ag: 2; TAAR1 antagonist: -6

Results for O=C(O)COc1ccccc1/C=N/NC(=O)C(O)c1ccccc1 (configuration not stated) ?
HTR2A ag: 3; TAAR1 ag: 0; TAAR1 antagonist: 1; B2AR ag: -3; MC4R barr agon: 0; MC4R antagonist: 20

Results for O=C(COC(=O)c1ccc(C(F)(F)F)cc1)Nc1cccc(S(=O)(=O)N2CCCCC2)c1 ?
HTR2A ag: 4; TAAR1 ag: 1; TAAR1 antagonist: 43; B2AR ag: 7; MC4R barr agon: 2; MC4R antagonist: -4

What do the screens show for `CCOC(=O)c1nc(Nc2ccc(Nc3ccccc3)cc2)c2ccccc2n1`?
HTR2A ag: 1; TAAR1 ag: 11; TAAR1 antagonist: 63*; B2AR ag: 7; MC4R barr agon: 0; MC4R antagonist: 6

What do the screens show for `COc1ccc(-n2nc(C(=O)NCC(=O)NCc3cccc(F)c3)c3ccccc3c2=O)cc1Cl`?
HTR2A ag: 6; TAAR1 ag: 15; TAAR1 antagonist: 50*; B2AR ag: 2; MC4R barr agon: 1; MC4R antagonist: 9

Source: PubChem BioAssay (several laboratories)
